Test results taken from ChEMBL document CHEMBL1132719, “cycloSal-Pronucleotides of 2'-fluoro-ara- and 2'-fluoro-ribo-2',3'- dideoxyadenosine as a strategy to bypass a metabolic blockade” (J Med Chem, 1999).

Experiments:
[1] = Partition coefficient (logP); assay type: physicochemical; conditions: octanol/water
Procedure, shortened: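 Compound dissolved in 1-octanol, then an equal volume of water added. Phases were vortexed 10 min and separated by centrifugation. Each phase was analysed by RP-HPLC (UV 260 nm). P was calculated from the peak areas of the aqueous and organic phases.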

[2] = Hydrolysis half life in phosphate buffer.; assay type: ADME
Procedure, shortened: (§1)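 Triester at 0.71 mM final in 25 mM Sørensen phosphate buffer, pH 7.3, 37 °C, with AZT as internal standard. Aliquots were frozen in liquid air, then analysed by RP-HPLC (UV 260 nm). k was taken from the slope of the log degradation curve of the starting triester and t1/2 derived from k. Values are the mean of duplicates, in hours.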

[3] = test system: C3H/3T3; test: (§2) Minimal cytotoxic concentration required to cause morphological alteration of C3H/3T3 fibroblast culture cells; assay type: functional; conditions: Mus musculus
Procedure, shortened: (§3)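 C3H/3T3 cells seeded at 20 000 cells/mL and grown 24 h, then infected with 80 focus-forming units of MSV for 120 min. Medium was replaced with fresh medium containing the test compound. Transformation was examined microscopically after 6 days. EC50 is the concentration giving 50% inhibition of transformation. MCC is the minimum concentration causing microscopically visible morphological alteration of the cultures.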

[4] = test system: C3H/3T3; test: (§4) Effect of compound against Moloney murine sarcoma virus (MSV)-induced transformation of C3H/3T3 embryo murine fibroblasts; assay type: functional, cell-based; conditions: Mus musculus; procedure, shortened: as §3
[5] = test system: CCRF-CEM; test: Antiviral activity evaluated as the ability to inhibit the replication of HIV-1 in human T-lymphocytic cells (CEM); assay type: functional, cell-based
Procedure, shortened: (§5)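 CEM cells at 4 × 10^5 cells/mL infected with HIV-1 (HTLV-IIIB) or HIV-2 (ROD) at ~100 CCID50 per mL. Virus stocks came from infected MT-4 supernatants. Infected cells were mixed with serial compound dilutions. Giant cell formation was scored microscopically after 4–5 days. EC50 is the 50% effective concentration.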

[6] = test system: CCRF-CEM; test: Antiviral activity evaluated as the ability to inhibit the replication of HIV-2 in human T-lymphocytic cells (CEM); assay type: functional, cell-based; procedure, shortened: as §5
[7] = Selectivity index by CC50 of CEM cells/EC50 of CEM cells against HIV-1; assay type: functional, CCRF-CEM
[8] = test system: CCRF-CEM; test: Cytotoxic concentration in Wild Type CEM cells; assay type: functional; conditions: Homo sapiens
[9] = test system: C3H/3T3; test: as §2; assay type: functional; conditions: Mus musculus; remark: listed apart in the source
[10] = test system: C3H/3T3; test: as §4; assay type: functional, cell-based; conditions: Mus musculus; remark: listed apart in the source
Procedure, shortened: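 C3H/3T3 murine embryo fibroblasts seeded at 20 000 cells/mL, incubated 24 h, then infected for 120 min with 80 focus-forming units of Moloney murine sarcoma virus. Medium then replaced with fresh medium containing serial compound concentrations. Cell transformation scored microscopically after 6 days; EC50 taken as the concentration giving 50% inhibition of virus-induced transformation.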

[11] = Hydrolysis half life in phosphate buffer; assay type: ADME; procedure, shortened: as §1

For `Cc1cccc2c1OP(=O)(OC[C@@H]1C[C@@H](F)[C@H](n3cnc4c(N)ncnc43)O1)OC2` (stereo not given in full), the logP [1] was 0.93, the half-life [2] was 23.4 h and the MCC [3] was greater than 50 µM. For the same compound, the EC50 [4] was 2.83 µM, the EC50 [5] was 11.7 µM and the EC50 [6] was 12.5 µM. The SI [7] was 10 and the CC50 [8] was 118 µM.

With `Nc1ncnc2c1ncn2[C@H]1CC[C@@H](CO)O1` the MCC [9] was greater than 50 µM, the EC50 [10] was 39.1 µM and the EC50 [5] was 4.33 µM. For the same compound, the EC50 [6] was 4.55 µM, the SI [7] was greater than 57 and the CC50 [8] was greater than 250 µM.

For `Nc1ncnc2c1ncn2C1OC(COP2(=O)OCc3ccccc3O2)C[C@@H]1F` (stereo not given in full), the logP [1] was 0.95, the half-life [11] was 8.9 h and the MCC [3] was greater than 50 µM. It also gave an EC50 [4] of 1.7 µM, an EC50 [5] of 4.53 µM and an EC50 [6] of 1.85 µM. For the same compound, the SI [7] was 74 and the CC50 [8] was 137 µM.

`Cc1cccc2c1OP(=O)(OCC1C[C@H](F)C(n3cnc4c(O)ncnc43)O1)OC2` (stereo not given in full) gave a logP [1] of 0.51, a half-life [2] of 22.2 h and an MCC [3] greater than 50 µM. It also gave an EC50 [4] greater than 50 µM, an EC50 [5] of 3.57 µM and an EC50 [6] of 3.57 µM. For the same compound, the SI [7] was 26 and the CC50 [8] was greater than 250 µM.

Compound `Nc1ncnc2c1ncn2C1OC(COP2(=O)OCc3ccccc3O2)C[C@H]1F` (stereo not given in full) has a logP [1] of 0.72, a half-life [2] of 8.4 h and an MCC [3] greater than 50 µM. The EC50 [4] was 4.7 µM, the EC50 [5] was 19 µM and the EC50 [6] was 13 µM. For the same compound, the SI [7] was greater than 19 and the CC50 [8] was greater than 250 µM.

With `COc1ccc2c(c1)COP(=O)(OCC1C[C@@H](F)C(n3cnc4c(N)ncnc43)O1)O2` (stereo not given in full) the logP [1] was 0.71, the half-life [2] was 12.3 h and the EC50 [5] was 20 µM. For the same compound, the EC50 [6] was 25 µM, the SI [7] was greater than 12 and the CC50 [8] was greater than 250 µM.

Work on `OCC1C[C@@H](F)C(n2cnc3c(O)ncnc32)O1` (stereo not given in full) yielded a logP [1] of -0.96, an MCC [3] greater than 50 µM and an EC50 [4] greater than 50 µM. The EC50 [5] was greater than 250 µM, the EC50 [6] was greater than 250 µM and the CC50 [8] was greater than 250 µM.

Work on `Cc1cccc2c1OP(=O)(OCC1C[C@@H](F)C(n3cnc4c(O)ncnc43)O1)OC2` (stereo not given in full) yielded a logP [1] of 0.24, a half-life [2] of 22.7 h and an MCC [3] greater than 50 µM. The EC50 [4] was greater than 50 µM, the EC50 [5] was 75 µM and the EC50 [6] was 31.7 µM. It also gave an SI [7] greater than 8 and a CC50 [8] greater than 250 µM.

For `OCC1C[C@H](F)C(n2cnc3c(O)ncnc32)O1` (stereo not given in full), the logP [1] was -1.19, the MCC [3] was greater than 50 µM and the EC50 [4] was greater than 50 µM. It also gave an EC50 [5] of 41.7 µM, an EC50 [6] of 30 µM and an SI [7] greater than 8. The CC50 [8] was greater than 250 µM.

Work on `COc1ccc2c(c1)COP(=O)(OCC1C[C@H](F)C(n3cnc4c(N)ncnc43)O1)O2` (stereo not given in full) yielded a logP [1] of 1.04, a half-life [2] of 13 h and an EC50 [5] of 1.5 µM. For the same compound, the EC50 [6] was 5.67 µM and the CC50 [8] was 121 µM.

In the case of `Cc1cccc2c1OP(=O)(OC[C@@H]1C[C@H](F)C(n3cnc4c(N)ncnc43)O1)OC2` (single isomer, unassigned), the logP [1] is reported as 1.29, the half-life [2] is reported as 21.6 h and the EC50 [5] is reported as 3.67 µM. The EC50 [6] was 3.3 µM, the SI [7] was 44 and the CC50 [8] was 146 µM.

In the case of `Nc1ncnc2c1ncn2[C@@H]1OC(CO)C[C@H]1F` (single isomer, unassigned), the logP [1] is reported as -0.2, the MCC [9] is reported as greater than 50 µM and the EC50 [10] is reported as greater than 50 µM. For the same compound, the EC50 [5] was greater than 250 µM, the EC50 [6] was greater than 250 µM and the CC50 [8] was greater than 250 µM.

In the case of `Nc1ncnc2c1ncn2[C@@H]1O[C@H](CO)C[C@@H]1F` [LODENOSINE], the logP [1] is reported as -0.16, the MCC [9] is reported as greater than 50 µM and the EC50 [10] is reported as greater than 50 µM. The EC50 [5] was 36.7 µM, the EC50 [6] was 40 µM and the SI [7] was greater than 6.8. It also gave a CC50 [8] greater than 250 µM.

`Cc1cn([C@H]2C=C[C@@H](CO)O2)c(=O)[nH]c1=O` [STAVUDINE] showed a CC50 [8] of 56 µM.
